Values belong to the compound of their own block, whether it stands above or below them. Activity calls are given as the source filed them. No cut-off for these calls is given here.
How the values were obtained:
[1] = biological target: Prostaglandin G/H synthase 1 (Homo sapiens, UniProt P23219); experiment: Inhibition of COX1 expressed in CHO cells assessed as inhibition of arachidonic acid-stimulated PGE2 production by enzyme immunoassay; assay type: functional, cell-based
[2] = biological target: T1, Prostaglandin G/H synthase 2 (Homo sapiens, UniProt P35354); experiment: Inhibition of COX2 expressed in CHO cells assessed as inhibition of arachidonic acid-stimulated PGE2 production by enzyme immunoassay
T1 sequence (P35354 whole entry): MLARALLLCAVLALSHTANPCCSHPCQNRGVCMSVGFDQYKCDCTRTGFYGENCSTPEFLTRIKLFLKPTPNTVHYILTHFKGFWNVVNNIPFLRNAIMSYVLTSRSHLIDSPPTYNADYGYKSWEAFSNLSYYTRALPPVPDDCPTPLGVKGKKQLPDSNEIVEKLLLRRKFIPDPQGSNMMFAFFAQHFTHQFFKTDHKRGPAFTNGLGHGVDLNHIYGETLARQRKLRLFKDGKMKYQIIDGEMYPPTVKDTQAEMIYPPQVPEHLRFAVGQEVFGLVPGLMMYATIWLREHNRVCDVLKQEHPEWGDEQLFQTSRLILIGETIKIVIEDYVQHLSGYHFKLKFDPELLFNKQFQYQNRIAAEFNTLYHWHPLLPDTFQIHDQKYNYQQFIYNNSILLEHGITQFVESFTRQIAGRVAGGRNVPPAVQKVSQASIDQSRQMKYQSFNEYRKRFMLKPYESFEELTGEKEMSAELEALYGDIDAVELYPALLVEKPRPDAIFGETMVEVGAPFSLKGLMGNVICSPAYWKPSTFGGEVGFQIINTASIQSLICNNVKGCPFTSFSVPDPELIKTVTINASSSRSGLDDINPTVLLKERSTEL

[3] = test system: LNCaP; experiment: Cell cycle arrest in human LNCaP cells by accumulation at subG1 phase at 10 uM after 72 hrs by FACS flow cytometry; assay type: functional
Procedure, shortened: (§1)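 LNCaP or PC 3 cells seeded in 6-well plates, synchronized 24 h in serum-free medium, treated 72 h with varying compound concentrations; trypsinized cells pooled with supernatants, pelleted, fixed in cold ethanol overnight at 4 °C, then 30 min in PBS with RNase and propidium iodide. FACScan flow cytometry quantified sub-G1 (sub-diploid), G1, S and G2-M fractions as percent of cells.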

[4] = test system: PC-3; experiment: Inhibition of MMP9 secretion in androgen-independent human PC3 cells; assay type: functional, cell-based
[5] = biological target: T2, Polyunsaturated fatty acid 5-lipoxygenase (Homo sapiens, UniProt P09917); experiment: Inhibition of 5LOX in human whole blood assessed as inhibition of calcium ionophore A 23187-stimulated 5HETE production by HPLC analysis; assay type: functional, tissue-based
T2 sequence (P09917 whole entry): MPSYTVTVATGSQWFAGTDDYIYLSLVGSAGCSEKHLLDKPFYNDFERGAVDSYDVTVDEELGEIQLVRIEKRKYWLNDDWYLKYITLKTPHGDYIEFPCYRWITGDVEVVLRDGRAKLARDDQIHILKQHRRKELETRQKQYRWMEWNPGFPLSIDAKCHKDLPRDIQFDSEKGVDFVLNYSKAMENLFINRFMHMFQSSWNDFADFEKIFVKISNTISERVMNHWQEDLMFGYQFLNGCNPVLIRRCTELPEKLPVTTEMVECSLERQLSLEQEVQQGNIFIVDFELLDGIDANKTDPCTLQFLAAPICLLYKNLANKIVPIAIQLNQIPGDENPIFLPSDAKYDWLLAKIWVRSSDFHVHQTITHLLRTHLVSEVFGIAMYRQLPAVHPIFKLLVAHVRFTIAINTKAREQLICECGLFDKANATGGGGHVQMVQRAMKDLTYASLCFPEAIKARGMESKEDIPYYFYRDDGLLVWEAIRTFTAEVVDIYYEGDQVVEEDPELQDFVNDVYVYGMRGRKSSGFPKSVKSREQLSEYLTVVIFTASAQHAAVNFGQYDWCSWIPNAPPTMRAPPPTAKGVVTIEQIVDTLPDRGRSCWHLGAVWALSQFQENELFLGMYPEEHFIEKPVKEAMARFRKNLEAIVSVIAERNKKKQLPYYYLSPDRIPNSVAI
Procedure, shortened: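 Heparinized human whole blood, 1 mL aliquots, preincubated 15 min at 37 °C with compound or DMSO vehicle; then stimulated with 40 μM A 23187 for 15 min at 37 °C. 5-HETE extracted into ethyl acetate, then HPLC on a C18 column, methanol/water/acetic acid 80:20:0.08, pH 6.0, UV at 234 nm. IC50 from n = 2.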

[6] = species: Homo sapiens; experiment: Selectivity for COX2 over COX1
Procedure, shortened: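 Ratio of COX-1 to COX-2 IC50s, each taken from PGE2 production in CHO cells transfected with COX-1 or with COX-2. Cells were seeded and, 18 h later, given fresh Ham's F12 with 10% fetal calf serum with or without compound. After 10 min they were stimulated with arachidonic acid, then for 10 min with calcium ionophore A 23187. Intracellular PGE2 was read by enzyme immunoassay, n = 2.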

[7] = test system: LNCaP; experiment: Cell cycle arrest in human LNCaP cells by accumulation at S phase at 10 uM after 72 hrs by FACS flow cytometry; assay type: functional; procedure, shortened: as §1
[8] = test system: PC-3; experiment: Antiproliferative activity against androgen-independent human PC3 cells after 72 hrs by MTT test; assay type: functional, cell-based; conditions: PC-3, 72 h
Procedure, shortened: (§2)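 Prostate carcinoma cells kept at 37 °C, 5% CO2 in RPMI 1640 with 10% fetal calf serum; seeded 1.8 × 10⁴ (PC 3) or 5.0 × 10⁴ (LNCaP) cells/well, grown 3 days, serum-starved 24 h for synchronization, then exposed 72 h to compounds in medium (<0.1% DMSO); growth read by colorimetric MTT. Mean of at least four independent determinations; single-dose lines at 100 μM.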

[9] = test system: PC-3; experiment: Cell cycle arrest in human PC3 cells by accumulation at subG1 phase at 10 uM after 72 hrs by FACS flow cytometry; assay type: functional; procedure, shortened: as §1
[10] = test system: LNCaP; experiment: Cell cycle arrest in human LNCaP cells by accumulation at G2M phase at 10 uM after 72 hrs by FACS flow cytometry; assay type: functional; procedure, shortened: as §1
[11] = test system: PC-3; experiment: Cell cycle arrest in human PC3 cells by accumulation at G2M phase at 10 uM after 72 hrs by FACS flow cytometry; assay type: functional; procedure, shortened: as §1
[12] = test system: PC-3; experiment: Cell cycle arrest in human PC3 cells by accumulation at S phase at 10 uM after 72 hrs by FACS flow cytometry; assay type: functional; procedure, shortened: as §1
[13] = test system: LNCaP; experiment: Antiproliferative activity against androgen-sensitive human LNCaP cells after 72 hrs by MTT test; assay type: functional, cell-based; procedure, shortened: as §2
[14] = test system: PC-3; experiment: Cell cycle arrest in human PC3 cells by accumulation at G1 phase at 10 uM after 72 hrs by FACS flow cytometry; assay type: functional; procedure, shortened: as §1
[15] = test system: LNCaP; experiment: Cell cycle arrest in human LNCaP cells by accumulation at G1 phase at 10 uM after 72 hrs by FACS flow cytometry; assay type: functional; procedure, shortened: as §1
[16] = test system: LNCaP; experiment: Cell cycle arrest in human LNCaP cells by accumulation at subG1 phase at 100 uM after 72 hrs by FACS flow cytometry; assay type: functional; procedure, shortened: as §1
[17] = test system: LNCaP; experiment: Cell cycle arrest in human LNCaP cells by accumulation at S phase at 100 uM after 72 hrs by FACS flow cytometry; assay type: functional; procedure, shortened: as §1
[18] = test system: PC-3; experiment: Cell cycle arrest in human PC3 cells by accumulation at S phase at 100 uM after 72 hrs by FACS flow cytometry; assay type: functional; procedure, shortened: as §1
[19] = test system: PC-3; experiment: Cell cycle arrest in human PC3 cells by accumulation at subG1 phase at 100 uM after 72 hrs by FACS flow cytometry; assay type: functional; procedure, shortened: as §1
[20] = test system: PC-3; experiment: Cell cycle arrest in human PC3 cells by accumulation at G1 phase at 100 uM after 72 hrs by FACS flow cytometry; assay type: functional; procedure, shortened: as §1
[21] = test system: PC-3; experiment: Cell cycle arrest in human PC3 cells by accumulation at G2M phase at 100 uM after 72 hrs by FACS flow cytometry; assay type: functional; procedure, shortened: as §1
[22] = test system: LNCaP; experiment: Cell cycle arrest in human LNCaP cells by accumulation at G2M phase at 100 uM after 72 hrs by FACS flow cytometry; assay type: functional; procedure, shortened: as §1
[23] = test system: PC-3; experiment: Antiproliferative activity against androgen-independent human PC3 cells at 100 uM after 72 hrs by MTT test; assay type: functional; procedure, shortened: as §2
[24] = test system: LNCaP; experiment: Cell cycle arrest in human LNCaP cells by accumulation at G1 phase at 100 uM after 72 hrs by FACS flow cytometry; assay type: functional; procedure, shortened: as §1

Sequence of Prostaglandin G/H synthase 1 (P23219 whole entry): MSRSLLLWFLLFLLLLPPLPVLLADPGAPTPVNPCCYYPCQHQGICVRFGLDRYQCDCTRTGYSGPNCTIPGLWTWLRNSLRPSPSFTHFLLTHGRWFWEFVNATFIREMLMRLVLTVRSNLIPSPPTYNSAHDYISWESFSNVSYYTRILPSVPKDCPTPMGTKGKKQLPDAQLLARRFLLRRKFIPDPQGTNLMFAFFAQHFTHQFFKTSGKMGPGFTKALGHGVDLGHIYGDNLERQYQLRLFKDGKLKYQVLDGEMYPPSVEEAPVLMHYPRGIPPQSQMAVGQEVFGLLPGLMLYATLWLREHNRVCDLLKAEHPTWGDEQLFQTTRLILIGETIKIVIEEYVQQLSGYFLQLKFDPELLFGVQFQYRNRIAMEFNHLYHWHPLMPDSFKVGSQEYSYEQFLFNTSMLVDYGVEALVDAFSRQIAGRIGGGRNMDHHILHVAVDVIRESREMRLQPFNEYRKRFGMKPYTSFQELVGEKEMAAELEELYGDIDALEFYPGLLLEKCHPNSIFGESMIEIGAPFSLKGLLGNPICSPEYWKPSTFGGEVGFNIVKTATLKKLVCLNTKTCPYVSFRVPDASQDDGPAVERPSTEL

IC50 [1]: 25.7 µM
IC50 [2]: 0.1 µM
IC50 [5]: 0.74 µM
Selectivity ratio [6]: 257
IC50 [8]: 45.9 µM
IC50 [13]: 49.7 µM
Compound: COC1(c2cc(F)cc(OCc3cc(-c4ccccc4)n(-c4ccc(S(N)(=O)=O)cc4)n3)c2)CCOCC1
Activity [3]: 10.8%
Activity [4]: Active
Activity [7]: 6.9%
Activity [9]: 2.1%
Activity [10]: 8.2%
Activity [11]: 19.5%
Activity [12]: 6.6%
Activity [14]: 71.5%
Activity [15]: 74.2%

IC50 [1]: 26.1 µM
IC50 [5]: 0.3 µM
IC50 [13]: 83.4 µM
Compound: COC1(c2cc(F)cc(OCc3cc(-c4ccccc4)n(-c4ccc(S(C)(=O)=O)cc4)n3)c2)CCOCC1
Activity [16]: 3.9%
Activity [3]: 3.6%
Activity [17]: 9.9%
Activity [7]: 11.2%
Activity [18]: 5.1%
Activity [10]: 14.7%
Activity [19]: 1.2%
Activity [20]: 67.8%
Activity [21]: 25.9%
Activity [22]: 12%
Activity [23]: 45%
Activity [24]: 74.2%
Activity [15]: 70.1%
